Results on 17 compounds are retold here after ChEMBL document CHEMBL1154972, “Novel pyrazolo-tetrahydropyridines as potent orexin receptor antagonists” (Bioorg Med Chem Lett, 2010).

The target of assay [1] is T1, Orexin/Hypocretin receptor type 1 (Homo sapiens, UniProt O43613).
T1 sequence (O43613 whole entry): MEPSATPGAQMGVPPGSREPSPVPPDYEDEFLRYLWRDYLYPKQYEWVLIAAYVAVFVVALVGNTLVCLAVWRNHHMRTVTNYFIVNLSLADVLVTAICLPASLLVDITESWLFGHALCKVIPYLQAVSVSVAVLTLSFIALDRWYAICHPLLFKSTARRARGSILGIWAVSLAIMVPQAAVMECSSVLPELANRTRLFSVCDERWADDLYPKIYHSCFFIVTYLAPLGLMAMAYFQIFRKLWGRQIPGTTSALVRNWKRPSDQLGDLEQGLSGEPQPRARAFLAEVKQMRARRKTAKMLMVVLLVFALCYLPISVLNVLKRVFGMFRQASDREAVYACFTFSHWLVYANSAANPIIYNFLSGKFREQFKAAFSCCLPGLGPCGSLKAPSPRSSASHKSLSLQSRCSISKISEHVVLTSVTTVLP
The assay is described as follows: Antagonist activity at human OX1 receptor expressed in CHO cells assessed as inhibition of calcium mobilization by FLIPR assay. The format is functional, cell-based. An outline of the steps: (§1)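 CHO cells stably bearing human OX1 or OX2 receptor, plated and loaded at 37 °C, 5% CO2 with fluo-3 AM calcium dye, then washed. Test antagonists added at varying concentrations before orexin A challenge; intracellular Ca2+ rise followed as fluorescence change on FLIPR. IC50 taken as concentration giving 50% inhibition of agonist response.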
A general note: Calcium assays in cells follow changes in intracellular calcium, usually with a dye or a luminescent sensor.

The target in another assay is T2, Orexin receptor type 2 (Homo sapiens, UniProt O43614).
T2 sequence (O43614 whole entry): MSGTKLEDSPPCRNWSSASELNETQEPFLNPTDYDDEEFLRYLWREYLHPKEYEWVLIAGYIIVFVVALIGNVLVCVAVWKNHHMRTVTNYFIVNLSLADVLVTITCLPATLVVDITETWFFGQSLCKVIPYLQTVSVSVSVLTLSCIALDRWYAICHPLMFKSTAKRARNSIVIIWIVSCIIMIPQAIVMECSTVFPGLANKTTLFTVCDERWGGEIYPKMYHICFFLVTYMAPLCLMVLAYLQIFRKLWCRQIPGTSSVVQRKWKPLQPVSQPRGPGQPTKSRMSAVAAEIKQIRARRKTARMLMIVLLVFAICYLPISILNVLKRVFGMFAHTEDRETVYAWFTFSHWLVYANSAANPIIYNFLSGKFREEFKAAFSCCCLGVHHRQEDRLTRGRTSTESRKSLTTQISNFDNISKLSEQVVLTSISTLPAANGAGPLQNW
The assay can be described thus: Antagonist activity at human OX2 receptor expressed in CHO cells assessed as inhibition of calcium mobilization by FLIPR assay. The format is functional, cell-based. The gist of the method:
as §1

The test system of assay [2] is Rattus norvegicus. The assay can be described thus: Somnolence activity in Wistar rat assessed as home cage activity in dark at 100 mg/kg, po over 12 hrs night period by radiotelemetric assay. The format is functional, organism-based. Details: dose 100 mg/kg. The gist of the method: (§2)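 Adult male Wistar rats carrying radiotelemetric implants; single oral dose 100 mg/kg in 100% PEG-400 given at dark (active) phase onset. EEG, EMG, home cage activity and body temperature recorded, effects integrated over following 12-h night. Crossover design, groups of 7 or 8, washout of at least 4 days; paired t-test; means ± SEM.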

Assay [3] relates to Rattus norvegicus. The assay can be described thus: Somnolence activity in Wistar rat assessed as time spent in non-rapid eye movement sleep at 100 mg/kg, po over 12 hrs night period by radiotelemetric assay. The format is functional, organism-based. Details: dose 100 mg/kg. An outline of the steps: as §2
Assay [4] concerns Rattus norvegicus. The assay can be described thus: Somnolence activity in Wistar rat assessed as time spent in rapid eye movement sleep at 100 mg/kg, po over 12 hrs night period by radiotelemetric assay. The format is functional. The gist of the method:
as §2

The subject of assay [5] is Rattus norvegicus. The assay can be described thus: Somnolence activity in Wistar rat assessed as time spent in active wake at 100 mg/kg, po over 12 hrs night period by radiotelemetric assay. The format is functional, organism-based. Details: dose 100 mg/kg. The gist of the method: as §2

What is called pIC50 is the IC50 on a negative log10 scale, so that one unit is a factor of ten.

Structures are written as SMILES. pIC50: −log10 of the molar value. The source made the active and inactive calls. No cut-off for these calls is given here.

Consider `CCn1nc(C)c2c1CCN([C@@H](C(=O)NC)c1ccccc1)[C@@H]2CCc1ccc(C(C)C)cc1`, for which the negative-log IC50 (pIC50) in assay [1] is 5.72; on Orexin receptor type 2, 6.75.

With `CCn1nc(C)c2c1CCN(C(C(=O)NC)c1ccccc1)C2CCc1ccc(C)cc1` (mixture of isomers), the values for the pIC50 (in assay [1]; on Orexin receptor type 2) were 6.97 and 8.22, respectively.

In the case of `CCn1nc(C)c2c1CCN([C@@H](C(=O)NC)c1ccccc1)[C@H]2CCc1cc(F)c(C(F)(F)F)c(F)c1`, the outcome in the assay with Rattus norvegicus [2] and in the assay with Rattus norvegicus [3] was Active. Further, in the assay with Rattus norvegicus [4], the Activity turned out to be 8%.

On to `CCc1ccc(CC[C@@H]2c3c(C)nn(CC)c3CCN2[C@@H](C(=O)NC)c2ccccc2)cc1`, for which the values for the pIC50 (in assay [1]; at Orexin receptor type 2) were 5.85 and 6.76, respectively.

`CCn1nc(C)c2c1CCN(C(C(=O)NC)c1ccccc1)C2Cc1ccc(C(F)(F)F)cc1` (mixture of isomers): the pIC50 is 6.11 in assay [1] and 7.60 on Orexin receptor type 2.

Consider `CCc1ccc(CC[C@H]2c3c(C)nn(CC)c3CCN2[C@@H](C(=O)NC)c2ccccc2)cc1`, for which the pIC50 in assay [1] is 7.20; on Orexin receptor type 2, 8.52.

On to `CCn1nc(C)c2c1CCN(C(C(=O)NC)c1ccccc1)C2CCc1cccc(C)c1` (mixture of isomers), for which the negative-log IC50 (pIC50) in assay [1] was 6.74; on Orexin receptor type 2 it was 7.72.

Take `CCn1nc(C)c2c1CCN(C(C(=O)NC)c1ccccc1)C2CCc1cccc(C(F)(F)F)c1` (mixture of isomers): the pIC50 in assay [1] is 6.45; on Orexin receptor type 2, 8.15.

As for `CCn1nc(C)c2c1CCN(C(C(=O)NC)c1ccccc1)C2CCc1cccc(F)c1` (mixture of isomers), the pIC50 is 6.40 in assay [1] and 8.00 on Orexin receptor type 2.

In the case of `CCn1nc(C)c2c1CCN([C@@H](C(=O)NC)c1ccccc1)[C@H]2CCc1ccc(C(C)C)cc1`, the pIC50 in assay [1] was 6.79; at Orexin receptor type 2, 8.05.

For `CCn1nc(C)c2c1CCN([C@@H](C(=O)NC)c1ccccc1)[C@H]2COc1ccc(C)cc1`, the pIC50 is 5.00 in assay [1] and 7.72 at Orexin receptor type 2.

For the compound `CCn1nc(C)c2c1CCN([C@@H](C(=O)NC)c1ccccc1)[C@H]2CCc1ccc(C)c(C)c1`, the result with Rattus norvegicus [2], in the assay on Rattus norvegicus [5] and in the assay with Rattus norvegicus [3] was Active. Further, the Activity in the assay on Rattus norvegicus [4] is recorded as 15%.

Turning to `CCn1nc(C)c2c1CCN(C(C(=O)NC)c1ccccc1)C2CCc1ccc(Cl)cc1` (mixture of isomers), the pIC50 in assay [1] was 6.00; on Orexin receptor type 2 it was 7.92.

With `CCn1nc(C)c2c1CCN(C(C(=O)NC)c1ccccc1)C2CCc1ccc(OC)cc1` (mixture of isomers), the negative-log IC50 (pIC50) was 5.00 in assay [1] and 6.66 at Orexin receptor type 2.

As to `CCn1nc(C)c2c1CCN(C(C(=O)NC)c1ccccc1)C2CCc1ccccc1F` (mixture of isomers), the values for the pIC50 (in assay [1]; at Orexin receptor type 2) were 6.17 and 7.66, respectively.

`CCn1nc(C)c2c1CCN(C(C(=O)NC)c1ccccc1)C2CCc1ccccc1C` (mixture of isomers): the pIC50 in assay [1] is 5.99; on Orexin receptor type 2, 7.68.

In the case of `CCn1nc(C)c2c1CCN([C@@H](C(=O)NC)c1ccccc1)[C@H]2CCc1ccc(C(F)(F)F)cc1`, the negative logarithm of the IC50 (pIC50) in assay [1] is 6.89; on Orexin receptor type 2, 8.52.
